Compound activity as filed in PubChem.
RORa activator = activators of human nuclear receptor RORA; P35398; CHO-K1 Gal4-RORA LBD luciferase reporter, luminescence; percent increase over mock-subtracted basal signal; activation, % at 10 µM; 65,000 compounds, 1.5% hits; AID 560;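 active = activation above the mean of all tested compounds plus 3 SD, cut at about 49% in these data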;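 note: 0% = DMSO-treated RORA cells and 100% = added signal equal to DMSO minus mock-transfected cells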
Target sequence (P35398 whole entry, looked up, the tested form may be a part): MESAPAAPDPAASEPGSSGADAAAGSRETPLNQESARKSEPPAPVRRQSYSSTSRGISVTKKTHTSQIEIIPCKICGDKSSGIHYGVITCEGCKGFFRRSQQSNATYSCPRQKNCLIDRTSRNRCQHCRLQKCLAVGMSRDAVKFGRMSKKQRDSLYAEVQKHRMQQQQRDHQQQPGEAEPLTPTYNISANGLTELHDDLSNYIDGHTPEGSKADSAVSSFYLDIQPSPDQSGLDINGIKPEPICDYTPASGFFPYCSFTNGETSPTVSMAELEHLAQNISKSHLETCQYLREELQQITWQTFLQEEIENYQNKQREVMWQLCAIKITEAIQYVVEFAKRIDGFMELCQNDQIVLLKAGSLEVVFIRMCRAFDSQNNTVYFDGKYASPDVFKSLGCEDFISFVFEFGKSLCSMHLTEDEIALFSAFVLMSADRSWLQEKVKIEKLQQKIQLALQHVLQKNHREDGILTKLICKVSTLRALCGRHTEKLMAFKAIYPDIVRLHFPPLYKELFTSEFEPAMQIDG
E coli RNAP = inhibitors of Escherichia coli RNA polymerase; P0A8V2; E. coli RNA polymerase, fluorescence transcription assay; inhibition, %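 (tested at 10 µM)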; 62,000 compounds, 0.2% hits; AID 559; in the data active = inhibition above about 20%;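 note: 0% = enzyme without compound and 100% = no enzyme blank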
SF1 activator = activators of human nuclear receptor SF-1; CHO-K1 Gal4-SF-1 LBD luciferase reporter; % increase over DMSO SF-1-specific signal; 65,000 compounds, 1.9% hits; AID 522; Q13285; activation, % at 10 µM;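 active = activation above the mean activation of all tested compounds plus 3 SD, cut at about 50% in these data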
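System: CHO-K1 cells with Gal4–hSF-1 LBD chimera plus Gal4-driven luciferase; quantity: 4,000 CHO-K1 cells per well; compound: one dose, 10 µM compound, 1% DMSO; times: 20 h compound treatment, 37 °C; measured by: SteadyLite luciferase luminescence; read-out: percent activation versus DMSO; benchmarks: DMSO and mock-transfected background; replicates: one test per compound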
MMP-13 inhibitor = MMP13 (human) collagenase inhibition; P45452; MMP-13 fTHP FRET cleavage, Mca fluorescence; inhibition, % at 4 µM; 65,000 compounds, 0.07% hits;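 active = inhibition above the mean of compound-free control plate wells plus 3 SD, cut at about 14% in these data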;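 note: 0% = DMSO wells and 100% = wells with reference MMP-13 inhibitor after basal subtraction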
AP complement = orthogonal test for alternative complement pathway inhibitors. Human serum alternative complement pathway, LPS-coated ELISA, C3 deposition; tested in compound mixtures. inhibition, % at 5 µM. AID 1235. 62,000 compounds, 0.08% hits;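 active = inhibition above 30% in each of the two pooled mixtures holding the compound, so the lower value exceeds 30%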;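 note: 0% = serum in Mg-EGTA without compound and 100% = EDTA serum blank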
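Test system: human serum alternative complement pathway, C3 deposition on LPS-coated wells; also added: Plate-bound LPS; doses: 5 µM per compound in ten-compound mixtures; schedule: 1 h at 37 °C; detection: Anti-C3 ELISA, OD 450 nm; evaluation: percent inhibition of C3 deposition onto LPS; repeats: two pool placements per compound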
HePTP inhibitor = inhibitors of human HePTP phosphatase; P35236; recombinant HePTP phosphatase activity, OD absorbance; inhibition, % at 20 µM; 110,000 compounds, 0.64% hits; AID 521; in the data active = inhibition above about 50%;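 note: plate controls were vehicle for no effect and reference inhibitor for full effect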
* marks the source's active call; other numbers are inactive results; i = inactive; / = not tested or not shown. Most compounds without a hit are left out; they make up all but 2.4% or so of the library.

SMILES	RORa activator	E coli RNAP	SF1 activator	MMP-13 inhibitor	AP complement	HePTP inhibitor
CSc1ccc(-c2cc(=O)c3ccccc3o2)cc1	31.9	-29.1	62.6*	i	13.3	5.7
CCCOc1ccc(-c2nnc(N)s2)cc1	43.8	10.6	58.8*	-0.8	/	4.6
NC(=O)c1c(NC(=O)C(c2ccccc2)c2ccccc2)sc2c1CCCCCC2	/	/	/	/	/	-7.6
O=C1C2C3C=CC(C3)C2C(=O)N1c1ccc(-c2nc3ccccc3o2)cc1 (configuration not stated)	72.8*	2.9	40.6	-4.3	10.1	7.7
Cc1c(C(=O)NCC2CCCO2)oc2ccc3c(c12)C(=O)CC(C)(C)O3 (configuration not stated)	11.2	0.6	61.5*	-36.9	16.1	3.9
CCc1nc2oc3ccccc3c(=O)c2c(=O)n1-c1ccccc1	44.5	9.7	70.7*	-0.8	4.6	8.4
CCOC(=O)CSc1nc(N)c(C#N)cc1C#N	/	/	/	/	/	-15.4
O=C(COc1ccccc1Cl)NNC(=O)c1cccnc1	/	/	/	/	/	-11.9
N#C/C(=C/c1cccc2ccccc12)c1ccc([N+](=O)[O-])cc1	/	/	/	/	/	-1.9
COc1ccc(C(=O)NCCOc2ccccc2)c(OC)c1OC	/	/	/	/	/	1.5
COc1ccccc1CNC(=O)COc1ccc2ccccc2c1	/	/	/	/	/	-20.6
COC(=O)CSc1nc2cc3c(cc2cc1C#N)OCO3	34.3	5.4	42.7	0.2	-4.5	7.4
Clc1ccc2oc(-c3ccccn3)nc2c1	33.9	8.9	59.1*	-19.8	38.1*	1.3
COc1ccc(-c2cc(-c3ccc(OC)cc3)[nH]n2)cc1	65.3*	10.2	42.5	1.1	-1.9	4.1
COc1cccc(-c2nnc(SCC(=O)N3CCOCC3)o2)c1	45.9	-3.4	34.3	10.4	15.3	0.4
O=C(Nc1nc2cc3c(cc2s1)OCO3)C1=COCCO1	-68.2	5.6	-62.2	0.6	4.9	5.6
CC1CCN(S(=O)(=O)c2ccc(NC(=O)Cn3nnc(-c4ccccc4F)n3)cc2)CC1	52.7*	-6.2	10.8	7.0	-9.4	-11.3
O=C1c2cccc3cccc(c23)C(=O)N1CCOCc1ccccc1	/	/	/	/	/	9.9
O=C(Nc1ccc2nc3n(c(=O)c2c1)CCCCC3)c1ccccn1	54.4*	5.8	28.3	2.3	7.9	-9.0
COC(=O)CSc1nc(-c2cccs2)ccc1C#N	59.9*	3.4	82.9*	-120.0	/	7.7
CC(=O)Nc1ccc(Nc2ncnc3c2cnn3-c2ccccc2)cc1	55.1*	4.1	32.9	-0.3	9.4	1.3
Cc1ccc(N=C2NC(=O)/C(=C/c3ccccc3F)S2)cc1	/	/	/	/	/	92.1*
CCOC(=O)c1ccccc1NS(=O)(=O)c1ccc(Cl)cc1	/	/	/	/	/	-11.2
CC(C)(C)n1ncc2c(=O)n(CC(=O)NCc3ccco3)cnc21	37.8	7.2	50.0*	7.0	1.1	2.5
CN(C(=O)c1cccnc1)c1nnc(-c2ccccn2)s1	39.0	/	69.9*	-48.1	6.5	6.7
SMILES	RORa activator	E coli RNAP	SF1 activator	MMP-13 inhibitor	AP complement	HePTP inhibitor
Clc1cccc2sc(N3CCCC3)nc12	22.4	5.7	50.0*	-3.4	19.3	-8.4
CC(C)(C)c1ccc(-c2cc(-c3cc(Cl)ccc3O)[nH]n2)cc1	/	/	/	/	/	7.2
CCCC1C(=O)CC(c2ccccc2)N(C)C1c1ccccc1 (configuration not stated)	/	/	/	/	/	8.8
Cc1ccc(-n2nc3cc(C)c(NC(=O)c4ccccc4)cc3n2)cc1	/	/	/	/	/	5.9
CCOC(=O)c1cnc2c(-c3ccccc3)c(C)nn2c1N	15.0	6.5	15.3	0.6	5.8	-2.4
O=C1NC(=Nc2cccnc2)S/C1=C\c1cccc(F)c1	/	/	/	/	/	65.7*
Cc1ccc(-c2nc3cc(Cl)ccc3o2)cc1NC(=O)C(Cl)(Cl)Cl	/	/	/	/	/	52.9*
c1ccc(-c2nc3nc4ccccc4nc3n2Cc2ccco2)cc1	62.0*	-0.8	47.5	-14.9	6.3	5.9
O=C(Nc1ccc(NC(=O)C2CCCCC2)cn1)c1ccco1	7.1	0.6	19.7	3.0	12.8	8.6
CCC(=O)Oc1ccc2c(=O)c(-c3ccccc3)coc2c1	/	/	/	/	/	-5.2
